The values below come from ChEMBL document CHEMBL3860038, “Discovery of (R,E)-N-(7-Chloro-1-(1-[4-(dimethylamino)but-2-enoyl]azepan-3-yl)-1H-benzo[d]imidazol-2-yl)-2-methylisonicotinamide (EGF816), a Novel, Potent, and WT Sparing Covalent Inhibitor of Oncogenic (L858R, ex19del) and Resistant (T790M) EGFR Mutants for the Treatment of EGFR Mutant …” (J Med Chem, 2016).

Data set [1] has as its target Epidermal growth factor receptor (Homo sapiens, UniProt P00533, L858R/T790M). In words: Inhibition of EGFR L858R/T790M mutant phosphorylation in human patient derived H1975 cells incubated for 3 hrs by ELISA method. Type of data set: cell-based.
The target of data set [2] is Epidermal growth factor receptor (Homo sapiens, UniProt P00533, L858R). As to the kind of experiment: Inhibition of EGFR L858R mutant phosphorylation in human patient derived H3255 cells incubated for 3 hrs by ELISA method. Type of data set: cell-based.
Data set [3] can be described thus: Inhibition of EGFR E746 to A750 deletion mutant phosphorylation in human patient derived HCC827 cells incubated for 3 hrs by ELISA method. It is filed as cell-based. The note with it: HCC827, 3 h. Put shortly:
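HCC827 cells plated at 7500/well in 5% FBS/RPMI and left overnight at 37 °C. Then 3 h with a 12-point compound dilution series, no EGF stimulation. Lysed in Triton/protease/phosphatase-inhibitor buffer. Phospho-EGFR (Y1173) read by sandwich ELISA: anti-EGFR capture, anti-phospho-EGFR, anti-rabbit-HRP, chemiluminescence. IC50 from at least duplicates.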

The target of data set [4] is Epidermal growth factor receptor (Homo sapiens, UniProt P00533). As to the kind of experiment: Inhibition of wild type EGFR phosphorylation in human HaCaT cells incubated for 3 hrs by ELISA method. It is filed as cell-based.
Data set [5] is described as follows: Aqueous solubility of the compound at pH 6.8. It is filed as physicochemical.
A further data set has as its target Cytochrome P450 3A4 (Homo sapiens, UniProt P08684). In words: Inhibition of CYP3A4 (unknown origin). It is filed as ADME.
The next data set addresses Cytochrome P450 2D6 (Homo sapiens, UniProt P10635). As to the kind of experiment: Inhibition of CYP2D6 (unknown origin). Type of data set: ADME.
The target of another data set is Cytochrome P450 2C9 (Homo sapiens, UniProt P11712). In words: Inhibition of CYP2C9 (unknown origin). It is filed as ADME.
A short description of data set [6]: Intrinsic clearance in human liver microsomes. Type of data set: ADME. The note with it: read-out: CLH.
Data set [7] in a line: Intrinsic clearance in mouse liver microsomes. Type of data set: ADME. To be noted: read-out: CLH.
Data set [8] can be described thus: Clearance in balb/c mouse at 5 mg/kg, iv by liquid chromatography-tandem mass spectrometry. It is filed as ADME, organism-based. To be noted: in vivo. Put shortly: (§1)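 Rodent PK in male balb/c mice and male Wistar rats; plasma drug levels by LC-MS/MS. Mouse oral dosing at 20 mg/kg, with compounds given as a 0.5% methylcellulose/0.5% Tween 80 suspension or as solutions (PEG300/D5W, or ethanol/PEG300 with Solutol or D5W), depending on compound.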

A short description of data set [9]: AUC in balb/c mouse at 20 mg/kg, po by liquid chromatography-tandem mass spectrometry. To be noted: in vivo. Type of data set: ADME, organism-based. The method in brief: as §1
A short description of data set [10]: Oral bioavailability in balb/c mouse at 20 mg/kg by liquid chromatography-tandem mass spectrometry. It is filed as ADME, organism-based. The note with it: in vivo. Put shortly: as §1
Data set [11] can be described thus: Drug metabolism in mouse liver microsomes assessed as oxidation at 7-methyl groups. It is filed as ADME.
Data set [12] is described as follows: Drug metabolism in mouse liver microsomes assessed as oxidation at acrylate groups. Type of data set: ADME.
The nature of data set [13]: Drug metabolism in rat liver microsomes assessed as oxidation at 7-methyl groups. It is filed as ADME.
A short description of data set [14]: Drug metabolism in rat liver microsomes assessed as oxidation at acrylate groups. Type of data set: ADME.
The nature of data set [15]: Drug metabolism in human liver microsomes assessed as oxidation at 7-methyl groups. It is filed as ADME.
The nature of data set [16]: Drug metabolism in human liver microsomes assessed as oxidation at acrylate groups. Type of data set: ADME.
A short description of data set [17]: Glutathione reactivity assessed as GSH adduct formation incubated for 1 hr using 10 mM glutathione. The method in brief:
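Compound incubated 1 h with 10 mM glutathione; GSH adduct formation measured.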

Chain of Cytochrome P450 2C9 (P11712 whole entry): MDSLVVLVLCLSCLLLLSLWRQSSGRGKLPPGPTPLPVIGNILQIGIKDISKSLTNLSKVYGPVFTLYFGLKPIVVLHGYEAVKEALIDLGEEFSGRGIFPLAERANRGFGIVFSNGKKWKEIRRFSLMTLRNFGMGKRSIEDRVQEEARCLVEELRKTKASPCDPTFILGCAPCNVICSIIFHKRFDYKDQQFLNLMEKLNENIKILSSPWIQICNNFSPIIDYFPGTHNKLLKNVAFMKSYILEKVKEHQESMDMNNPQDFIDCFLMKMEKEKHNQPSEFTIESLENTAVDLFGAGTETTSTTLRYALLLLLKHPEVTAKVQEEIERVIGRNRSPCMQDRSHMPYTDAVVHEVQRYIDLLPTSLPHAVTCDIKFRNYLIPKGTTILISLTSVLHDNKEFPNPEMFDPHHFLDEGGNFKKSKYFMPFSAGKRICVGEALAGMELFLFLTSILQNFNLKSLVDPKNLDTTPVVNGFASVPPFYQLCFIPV
Chain of Epidermal growth factor receptor (Homo sapiens, UniProt P00533, L858R/T790M) (P00533 25-1210 T790M/L858R limits assumed): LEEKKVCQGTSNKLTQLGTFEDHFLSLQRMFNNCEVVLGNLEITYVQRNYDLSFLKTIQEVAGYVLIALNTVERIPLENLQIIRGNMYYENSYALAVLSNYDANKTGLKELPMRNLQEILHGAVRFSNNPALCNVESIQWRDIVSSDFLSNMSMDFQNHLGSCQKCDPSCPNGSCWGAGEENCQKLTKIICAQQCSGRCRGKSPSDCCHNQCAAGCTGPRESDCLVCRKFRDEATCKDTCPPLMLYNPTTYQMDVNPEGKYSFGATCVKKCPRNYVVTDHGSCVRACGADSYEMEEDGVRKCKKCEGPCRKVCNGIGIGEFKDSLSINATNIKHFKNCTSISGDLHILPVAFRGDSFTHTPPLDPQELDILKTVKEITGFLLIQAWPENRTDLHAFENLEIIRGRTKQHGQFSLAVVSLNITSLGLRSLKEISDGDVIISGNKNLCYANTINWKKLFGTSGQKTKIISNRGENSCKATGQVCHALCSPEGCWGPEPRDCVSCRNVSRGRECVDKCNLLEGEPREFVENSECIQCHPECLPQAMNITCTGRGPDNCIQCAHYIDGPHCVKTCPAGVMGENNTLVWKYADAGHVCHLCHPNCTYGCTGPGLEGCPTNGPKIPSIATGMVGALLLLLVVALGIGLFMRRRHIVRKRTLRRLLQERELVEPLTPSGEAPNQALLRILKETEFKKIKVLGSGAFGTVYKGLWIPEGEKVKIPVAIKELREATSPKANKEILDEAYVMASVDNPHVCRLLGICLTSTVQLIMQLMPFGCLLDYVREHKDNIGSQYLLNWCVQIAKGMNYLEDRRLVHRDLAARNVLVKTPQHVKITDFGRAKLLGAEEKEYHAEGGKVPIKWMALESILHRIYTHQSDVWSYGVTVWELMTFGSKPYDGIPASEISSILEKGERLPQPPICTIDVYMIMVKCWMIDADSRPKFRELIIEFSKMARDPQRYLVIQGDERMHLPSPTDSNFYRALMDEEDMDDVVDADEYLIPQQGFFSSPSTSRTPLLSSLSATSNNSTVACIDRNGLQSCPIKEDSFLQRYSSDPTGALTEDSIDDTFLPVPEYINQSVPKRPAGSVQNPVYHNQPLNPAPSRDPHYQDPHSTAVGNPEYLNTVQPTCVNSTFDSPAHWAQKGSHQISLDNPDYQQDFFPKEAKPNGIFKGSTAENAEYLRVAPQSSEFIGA
Chain of Epidermal growth factor receptor (Homo sapiens, UniProt P00533, L858R) (P00533 25-1210 L858R limits assumed): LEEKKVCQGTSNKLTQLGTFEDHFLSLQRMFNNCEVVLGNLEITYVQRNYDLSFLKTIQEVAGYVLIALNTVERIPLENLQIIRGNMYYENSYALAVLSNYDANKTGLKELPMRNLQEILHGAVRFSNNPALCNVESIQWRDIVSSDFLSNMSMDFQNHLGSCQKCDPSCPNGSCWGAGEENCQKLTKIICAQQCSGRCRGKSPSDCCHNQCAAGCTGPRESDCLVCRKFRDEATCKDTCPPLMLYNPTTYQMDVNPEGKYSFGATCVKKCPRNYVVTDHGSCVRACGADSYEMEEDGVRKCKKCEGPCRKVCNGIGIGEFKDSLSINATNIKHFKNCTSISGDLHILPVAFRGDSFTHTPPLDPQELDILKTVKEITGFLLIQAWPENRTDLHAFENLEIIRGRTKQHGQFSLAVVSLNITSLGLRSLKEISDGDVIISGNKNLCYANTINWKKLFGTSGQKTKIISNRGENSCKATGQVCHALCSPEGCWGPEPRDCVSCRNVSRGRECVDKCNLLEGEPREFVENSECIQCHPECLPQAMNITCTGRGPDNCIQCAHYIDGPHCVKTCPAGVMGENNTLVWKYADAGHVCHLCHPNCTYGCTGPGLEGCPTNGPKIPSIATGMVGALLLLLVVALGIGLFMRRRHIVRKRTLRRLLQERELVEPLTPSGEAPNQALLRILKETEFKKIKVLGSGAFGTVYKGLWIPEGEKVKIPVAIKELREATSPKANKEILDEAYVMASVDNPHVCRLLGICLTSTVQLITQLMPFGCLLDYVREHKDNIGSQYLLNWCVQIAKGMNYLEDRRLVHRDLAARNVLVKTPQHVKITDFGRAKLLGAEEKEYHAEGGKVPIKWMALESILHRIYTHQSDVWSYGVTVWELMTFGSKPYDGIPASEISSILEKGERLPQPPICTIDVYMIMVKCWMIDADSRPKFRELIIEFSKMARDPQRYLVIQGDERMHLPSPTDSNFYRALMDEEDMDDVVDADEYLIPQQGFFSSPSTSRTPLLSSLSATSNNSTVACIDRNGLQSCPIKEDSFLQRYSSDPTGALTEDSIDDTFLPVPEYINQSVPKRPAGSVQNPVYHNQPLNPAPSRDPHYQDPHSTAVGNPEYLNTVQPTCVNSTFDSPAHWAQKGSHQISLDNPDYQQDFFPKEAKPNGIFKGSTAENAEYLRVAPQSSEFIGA
Chain of Cytochrome P450 2D6 (P10635 whole entry): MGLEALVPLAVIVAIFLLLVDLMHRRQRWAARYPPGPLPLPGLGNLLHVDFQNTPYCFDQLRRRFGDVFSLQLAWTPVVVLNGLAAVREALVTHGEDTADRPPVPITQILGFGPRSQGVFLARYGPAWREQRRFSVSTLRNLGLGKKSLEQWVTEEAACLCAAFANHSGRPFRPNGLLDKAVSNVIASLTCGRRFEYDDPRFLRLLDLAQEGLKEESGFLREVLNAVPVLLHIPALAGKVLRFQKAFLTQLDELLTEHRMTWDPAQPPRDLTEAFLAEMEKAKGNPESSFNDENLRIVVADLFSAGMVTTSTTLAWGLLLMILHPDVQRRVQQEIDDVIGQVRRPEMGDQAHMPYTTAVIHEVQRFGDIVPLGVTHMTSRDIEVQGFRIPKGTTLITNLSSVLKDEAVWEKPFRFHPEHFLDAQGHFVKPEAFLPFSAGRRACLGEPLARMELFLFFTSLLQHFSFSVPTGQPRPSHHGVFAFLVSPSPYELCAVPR
Chain of Cytochrome P450 3A4 (P08684 whole entry): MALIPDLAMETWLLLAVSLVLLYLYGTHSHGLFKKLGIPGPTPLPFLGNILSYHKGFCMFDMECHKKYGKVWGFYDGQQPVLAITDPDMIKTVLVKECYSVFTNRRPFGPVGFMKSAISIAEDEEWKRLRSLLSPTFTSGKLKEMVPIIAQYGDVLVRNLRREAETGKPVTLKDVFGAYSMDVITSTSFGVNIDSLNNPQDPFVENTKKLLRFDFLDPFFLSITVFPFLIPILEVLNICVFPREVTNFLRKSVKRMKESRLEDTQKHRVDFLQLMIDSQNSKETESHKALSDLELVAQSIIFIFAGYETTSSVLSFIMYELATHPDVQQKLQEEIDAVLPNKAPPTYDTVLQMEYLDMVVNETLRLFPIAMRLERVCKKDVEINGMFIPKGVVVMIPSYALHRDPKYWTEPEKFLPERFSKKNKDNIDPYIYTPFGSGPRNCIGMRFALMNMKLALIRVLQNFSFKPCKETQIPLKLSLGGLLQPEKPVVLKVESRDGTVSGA
Chain of Epidermal growth factor receptor (Homo sapiens, UniProt P00533) (P00533 whole entry): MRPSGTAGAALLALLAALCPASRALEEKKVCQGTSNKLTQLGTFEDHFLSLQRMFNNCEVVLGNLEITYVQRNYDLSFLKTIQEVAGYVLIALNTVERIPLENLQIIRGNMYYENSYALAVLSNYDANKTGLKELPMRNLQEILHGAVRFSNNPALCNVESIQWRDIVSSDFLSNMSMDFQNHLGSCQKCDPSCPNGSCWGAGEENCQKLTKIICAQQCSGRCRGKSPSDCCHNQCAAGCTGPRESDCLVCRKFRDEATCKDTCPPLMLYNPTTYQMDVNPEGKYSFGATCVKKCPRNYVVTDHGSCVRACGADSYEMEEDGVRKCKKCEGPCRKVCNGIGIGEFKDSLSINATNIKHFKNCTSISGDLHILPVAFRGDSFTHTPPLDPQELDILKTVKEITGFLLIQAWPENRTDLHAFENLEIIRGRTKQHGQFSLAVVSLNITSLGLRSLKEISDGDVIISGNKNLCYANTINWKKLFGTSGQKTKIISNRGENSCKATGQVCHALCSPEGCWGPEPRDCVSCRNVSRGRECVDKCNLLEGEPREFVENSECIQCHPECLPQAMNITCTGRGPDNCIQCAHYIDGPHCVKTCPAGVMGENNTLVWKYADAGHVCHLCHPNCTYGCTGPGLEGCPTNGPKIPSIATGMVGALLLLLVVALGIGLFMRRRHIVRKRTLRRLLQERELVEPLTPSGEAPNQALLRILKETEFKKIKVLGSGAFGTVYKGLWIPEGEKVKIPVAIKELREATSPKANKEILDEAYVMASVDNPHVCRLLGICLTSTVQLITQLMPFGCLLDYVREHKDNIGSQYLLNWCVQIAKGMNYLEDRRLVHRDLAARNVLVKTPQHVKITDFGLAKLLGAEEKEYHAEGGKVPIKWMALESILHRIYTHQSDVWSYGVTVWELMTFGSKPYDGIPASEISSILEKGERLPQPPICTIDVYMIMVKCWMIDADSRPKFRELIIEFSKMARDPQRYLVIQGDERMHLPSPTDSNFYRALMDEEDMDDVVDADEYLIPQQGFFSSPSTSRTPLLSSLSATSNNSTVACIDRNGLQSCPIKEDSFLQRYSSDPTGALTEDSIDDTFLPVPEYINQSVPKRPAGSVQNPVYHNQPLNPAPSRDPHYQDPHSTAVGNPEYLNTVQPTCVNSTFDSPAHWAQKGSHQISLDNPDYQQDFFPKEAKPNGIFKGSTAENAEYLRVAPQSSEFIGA

On to `C=CC(=O)N1CCCC[C@@H](n2c(NC(=O)c3cccc(C(F)(F)F)c3)nc3cccc(C)c32)C1`, for which the IC50 in [1] is 1.39 nM; in [2], 14.8 nM; in data set [3] it was 3.93 nM; in data set [4] it was 250 nM; at Cytochrome P450 3A4, 3500 nM; against Cytochrome P450 2D6 it was above 25000 nM. This compound yielded an IC50 at Cytochrome P450 2C9 of 3400 nM. In data set [5], this compound showed a solubility below 2 µM. Further, the microsomal CLint in [6] came out at 83 µL/min/mg; in data set [7], 245 µL/min/mg. This compound showed a clearance in [8] of 54 mL/min/kg. Besides, the AUC in [9] amounted to 0.808 µM·h. This compound also came in with a bioavailability in data set [10] of 6%. The Drug metabolism entry in [11], in data set [12], in data set [13], in data set [14], in data set [15] and in data set [16] was “Metabolite_Detected” throughout. In addition, in data set [17], the Drug metabolism is below 5%.
